The source of these data is paper PMC5421360 (Peptides, 2017).

The target in data set [1] is T1, ETAR (Homo sapiens, UniProt P25101).
T1 sequence (P25101 21-427): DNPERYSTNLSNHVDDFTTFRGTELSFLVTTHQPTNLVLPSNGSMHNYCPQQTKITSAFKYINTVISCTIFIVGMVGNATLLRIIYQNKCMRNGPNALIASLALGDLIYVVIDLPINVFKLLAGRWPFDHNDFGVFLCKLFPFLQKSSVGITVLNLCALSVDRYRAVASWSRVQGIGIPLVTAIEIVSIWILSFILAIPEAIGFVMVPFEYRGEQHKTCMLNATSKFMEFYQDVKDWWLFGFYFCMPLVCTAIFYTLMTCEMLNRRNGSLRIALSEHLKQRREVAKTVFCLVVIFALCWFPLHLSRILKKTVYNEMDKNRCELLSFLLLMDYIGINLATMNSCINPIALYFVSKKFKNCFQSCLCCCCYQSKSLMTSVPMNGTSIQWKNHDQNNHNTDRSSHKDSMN
The experiment in a line: 125I-ET-1 radioreceptor binding to NCI-H838 cells.

In data set [2] the target is T1, ETAR. The experiment in a line: 125I-ET-1 radioreceptor binding to NCI-H1975 cells.
The test system of data set [3] is HER2. The experiment in a line: Western blot of HER2 tyrosine phosphorylation in NCI-H838 cells. Format: cell-based, human. The conditions noted are these: for effect on HER2 transactivation caused by ET-1: NSCLC cells, concentration not given; for effect on HER2 transactivation caused by ET-1 / effect on basal P-HER2 or HER2: data not shown; for effect on increase in HER2 phosphorylation caused by 100 nM ET-1: 10 μM inhibitor, 2 min ET-1; for effect on basal P-HER2 or HER2: inhibitor alone. In general terms: Immunoblotting shows a protein as a band on a membrane.

Data set [4] has as its system EGFR. The experiment in a line: Western blot of EGFR tyrosine phosphorylation in NCI-H838 cells. Format: cell-based, human. Particulars: for effect on EGFR transactivation caused by ET-1: NSCLC cells, concentration not given; for effect on EGFR transactivation caused by ET-1 / effect on basal P-EGFR, EGFR: data not shown; for effect on increase in EGFR phosphorylation caused by 100 nM ET-1: 10 μM inhibitor, 2 min ET-1; for effect on basal P-EGFR, EGFR: inhibitor alone.

The subject of data set [5] is cytosolic Ca2+ in NCI-H1975 cells. The experiment in a line: Cytosolic Ca2+ in Fura-2AM loaded NCI-H1975 cells. The data set is classed as cell-based, human. Particulars: for antagonism of the Ca2+ increase caused by 10 nM ET-1: 1000 nM antagonist; for effect on basal cytosolic Ca2+: 1000 nM antagonist alone. Put shortly:
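NCI-H1975 cells were detached with trypsin-EDTA and loaded with Fura-2AM in SIT medium (2.5 × 10^6 cells/ml) at 37°C for 30 min. Cells were spun at 1000 × g for 5 min, resuspended at 2.5 × 10^6/ml and placed in a stirred quartz cuvette at 37°C.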

Data set [6] deals with NCI-H838 cells. The experiment in a line: Clonogenic assay, NCI-H838 cells. Format: cell-based, human. The conditions noted are these: gefitinib 1 ug/ml; for Colony number: in the presence of ET-1 10 nM, BQ123/BQ788 1000 nM, 2 weeks; for reduction of colony number: absence of exogenous ET-1, BQ123 1 μM.
The subject of data set [7] is cytosolic Ca2+ in SC-A1 cells. The conditions noted are these: cited from earlier work.
Data set [8] relates to reactive oxygen species in NCI-H838 cells. The experiment in a line: Reactive oxygen species in H2DCF labeled NCI-H838 cells. The data set is classed as cell-based, human. The method in brief: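 NCI-H838 cells were plated at 30,000/well and cultured overnight. They were loaded with 10 µM H2DCF for 1 h and washed 3 times in serum-free SIT medium. Test compound (5 mM or 10 µM) was added 30 min before 10 µM H2O2. Fluorescence (ex 485, […]) was read 0.5 h after stimulus and expressed as relative fluorescence, mean ± S.D. of 8 determinations.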

The subject of data set [9] is EGFR. The experiment in a line: Western blot of EGFR tyrosine phosphorylation in NCI-H1975 cells. The data set is classed as cell-based, human. The conditions noted are these: 5 mM. The method in brief:
(§1)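 Lysates (Tris pH 7.5, vanadate) were either immunoprecipitated with anti-phosphotyrosine antibody (400 µg protein) or loaded directly (20 µg) and probed with anti-PY1068-EGFR or anti-[…]-HER2. ECL bands were quantified by densitometry as mean % tyrosine phosphorylation.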

In data set [10] the test system is HER2. The experiment in a line: Western blot of HER2 tyrosine phosphorylation in NCI-H1975 cells. The data set is classed as cell-based, human. The conditions noted are these: 5 mM. Put shortly:
as §1

In data set [11] the test system is NSCLC patients. Particulars: plus paclitaxel-carboplatin; cited from earlier work.
Data set [12] deals with NCI-H838 cells. The experiment in a line: MTT proliferation assay, NCI-H838 cells. The data set is classed as cell-based. The conditions noted are these: Homo sapiens, NCI-H838, 48 h, read-out: IC50, proliferation. In general terms: Formazan colour is commonly taken as a measure of viable cells.
Data set [13] has as its system NSCLC patients. Particulars: zibotentan or zibotentan plus pemetrexed; cited from earlier work.
A further data set deals with A549 cells. The experiment in a line: MTT proliferation assay, A549 cells. The data set is classed as cell-based. The conditions noted are these: Homo sapiens, A549, 48 h, read-out: IC50, proliferation.
Another data set deals with NCI-H727 cells. The experiment in a line: MTT proliferation assay, NCI-H727 cells. The data set is classed as cell-based. Particulars: Homo sapiens, NCI-H727, 48 h, read-out: IC50, proliferation.
The mark [14] stands for this setting: addition alone (ET-1 100 nM, H2O2 10 μM, Tiron 5 mM, ZD4054 10 μM), 0.5 hr, None = 100.
Setting [15] is: with H2O2 10 μM, Tiron or ZD4054 added 0.5 h before, read 0.5 hr after H2O2.

SMILES strings stand for the structures. ≈ marks a conversion by molar mass, not a printed value. Marks after values point to notes of the source that are not given here. Non-standard residues stand in square brackets, D forms with d. Residues, ends and D or L forms follow the SMILES beside them. Where only a bound is given, the exact number is not on record here.

On to `CCCC[C@@H](NC(=O)[C@@H](Cc1cn(C(=O)OC)c2ccccc12)NC(=O)[C@H](CC(C)(C)C)NC(=O)N1[C@H](C)CCC[C@@H]1C)C(=O)O` [BQ788], for which, at ETAR [1], the IC50 worked out at 20 ± 2 nM. The molecule further had an IC50 at ETAR [2] of 25 ± 3 nM. Also, in the data set on HER2 [3], the “effect on HER2 transactivation caused by ET-1” value is on record as “little effect”. Besides, the “effect on EGFR transactivation caused by ET-1” value in the data set on EGFR [4] is “little effect”. For the same molecule, in data set [5], the “antagonism of the Ca2+ increase caused by 10 nM ET-1” value was “did not antagonize” and the “effect on basal cytosolic Ca2+” value is listed as “had no effect”. For the same molecule, the Colony number in the data set with NCI-H838 cells [6] came out at 46 ± 4.

`COc1ccc2c(c1)CC[C@@H]1[C@@H]2CC[C@]2(C)[C@@H](NCCCCCCN3C(=O)C=CC3=O)CC[C@@H]12` [U73122]: the “effect on the Ca2+ increase caused by ET-1” value in data set [7] is “reversed”.

Turning to `COc1cc2ncnc(Nc3ccc(F)c(Cl)c3)c2cc1OCCCN1CCOCC1` [Gefitinib, gefitinib], the “effect on HER2 transactivation caused by 100 nM ET-1” value with HER2 [3] (10 μg/ml) is “significantly reduced”. Moreover, in the data set on NCI-H838 cells [6], the “reduction of colony number” value worked out at 50% and the Colony number is 32 ± 3 ^aa.

As for `CC(C)(C)n1nc(-c2ccc(Cl)cc2)c2c(N)ncnc21` [PP2], in the data set with HER2 [3], the “effect on increase in HER2 phosphorylation caused by 100 nM ET-1” value is “inhibited significantly” and the “effect on basal P-HER2 or HER2” value is listed as “no effect”. Besides, in the data set on EGFR [4], the “effect on increase in EGFR phosphorylation caused by 100 nM ET-1” value is “inhibited significantly” and the “effect on basal P-EGFR, EGFR” value was “no effect”.

Turning to `OO` [H2O2], in data set [8] (setting [14]), the “% Fluorescence intensity” value is 401 ± 37 ^aa %.

On to `COC(=O)C1=C(C)NC(C)=C(C(=O)OC)C1c1ccccc1[N+](=O)[O-]` [nifedipine], for which, in data set [7], the “effect on the Ca2+ increase caused by ET-1” value is listed as “reversed”.

For `O=S(=O)(O)c1cc(O)c(O)c(S(=O)(=O)O)c1` [Tiron], the “effect on increase in EGFR tyrosine phosphorylation caused by ET-1” value with EGFR [9] is recorded as “inhibited significantly”. Also, the “% Fluorescence intensity” value in data set [8] (setting [14]) is 99 ± 7 ^aa^, ^bb %; in data set [8] (setting [15]), 171 ± 12 ^bb %. The “effect on basal P-HER2 or HER2” value with HER2 [3] was “no effect”. The “effect on basal P-EGFR, EGFR” value in the data set with EGFR [4] is listed as “no effect”. The “effect on increase in HER2 tyrosine phosphorylation caused by ET-1” value in the data set with HER2 [10] is “inhibited significantly”.

`CCCCN(CCCC)C(=O)CN1C[C@H](c2ccc3c(c2)OCO3)[C@@H](C(=O)O)[C@@H]1c1ccc(OC)cc1` [atrasentan]: the tolerability result in the data set with NSCLC patients [11] is recorded as “well tolerated”.

As to `CC(C)C[C@@H]1NC(=O)[C@@H](C(C)C)NC(=O)[C@@H]2CCCN2C(=O)[C@@H](CC(=O)O)NC(=O)[C@@H](Cc2c[nH]c3ccccc23)NC1=O` [BQ123] (cyclo(L[dW][dD]P[dV]); ring closure inferred), the IC50 is 1 ± 0.2 nM on ETAR [1] and 1.5 ± 0.03 nM at ETAR [2]. Further, the “effect on the Ca2+ increase caused by ET-1” value in data set [7] is “reversed”. Besides, the results for the “effect on HER2 tyrosine phosphorylation caused by 100 nM ET-1” value with HER2 [3] (0.1 μM antagonist) and in the data set on HER2 [3] (1 μM or 10 μM antagonist) were “little effect” and “significantly reduced”, respectively. The “effect on EGFR tyrosine phosphorylation caused by 100 nM ET-1” value in the data set with EGFR [4] (0.1 μM antagonist) is “little effect”; in the data set with EGFR [4] (1 μM or 10 μM antagonist), “significantly reduced”. Besides, the “antagonism of the Ca2+ increase caused by 10 nM ET-1” value in [5] was “blocked”. Moreover, in data set [5], the “effect on basal cytosolic Ca2+” value is recorded as “did not alter”. Moreover, the “reduction of colony number” value in the data set with NCI-H838 cells [6] amounted to 22%. The Colony number with NCI-H838 cells [6] is 37 ± 2 ^a.

Regarding `COc1nc(C)cnc1NS(=O)(=O)c1cccnc1-c1ccc(-c2nnco2)cc1` [ZD4054, zibotentan], the IC50 in the data set on NCI-H838 cells [12] is 50 µg/mL (≈ 118 µM); in the data set on A549 cells it was 45 µg/mL (≈ 106 µM). The “% Fluorescence intensity” value in [8] (setting [14]) is reported as 105 ± 6 ^aa^, ^bb %; in data set [8] (setting [15]), 351 ± 22 ^aa %. Further, the overall survival result with NSCLC patients [13] is “no differences”. Besides, the “effect on HER2 transactivation caused by ET-1” value in the data set on HER2 [3] is “inhibited”. In addition, the “effect on EGFR transactivation caused by ET-1” value in the data set on EGFR [4] was “inhibited”.

For `CC(=O)N[C@@H](CS)C(=O)O` [Nacetylcysteine], the “effect on HER2 transactivation caused by ET-1” value in the data set on HER2 [3] is “inhibited”. Further, the “effect on EGFR transactivation caused by ET-1” value in the data set on EGFR [4] was “inhibited”.

For the molecule `CNC(=O)[C@H](Cc1c[nH]c2ccccc12)NC(=O)[C@@H](CC(=O)NO)CC(C)C` [GM6001], in the data set on HER2 [3], the “effect on increase in HER2 phosphorylation caused by 100 nM ET-1” value is given as “inhibited significantly” and the “effect on basal P-HER2 or HER2” value is on record as “no effect”. Also, in the data set with EGFR [4], the “effect on increase in EGFR phosphorylation caused by 100 nM ET-1” value was “inhibited significantly” and the “effect on basal P-EGFR, EGFR” value is on record as “no effect”.

As to `CS(=O)(=O)CCNCc1ccc(-c2ccc3ncnc(Nc4ccc(OCc5cccc(F)c5)c(Cl)c4)c3c2)o1` [Lapatinib, lapatinib], the IC50 in the data set on NCI-H838 cells [12] was 1 µg/mL (≈ 1.72 µM); at ETAR [1], more than 10000 nM; at ETAR [2], more than 10000 nM; with NCI-H727 cells it was 0.5 µg/mL (≈ 0.86 µM); with A549 cells it was 2 µg/mL (≈ 3.44 µM). For the same molecule, the “effect on HER2 transactivation caused by ET-1” value with HER2 [3] is “inhibited”. Besides, the “effect on EGFR transactivation caused by ET-1” value in the data set with EGFR [4] is recorded as “inhibited”.
